Tested on: not listed separately
Assay: Antiproliferative activity against human U87MG cells by Brdu incorporation assay
Assay type: functional, cell-based, U-87MG ATCC
Settings: U-87 MG
In short: (§1)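 Cells were grown in DMEM with 10% FBS, 2 mM L-glutamine and penicillin/streptomycin. They were seeded at 2000 cells/well, attached overnight, then exposed to increasing compound concentrations for 48 h. DNA synthesis was read by a colorimetric BrdU ELISA. Each condition was run in triplicate, with at least two experiments, reported as the mean ± SD of independent experiments.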

| SMILES | IC50 |
| --- | --- |
| C[C@@]12CCC[C@H]1[C@@H]1CCc3cc(O)c(NC=O)cc3[C@H]1CC2 | 42.9 µM |
| COc1cc2c(cc1O)CC[C@@H]1[C@@H]2CC[C@]2(C)/C(=N/O)CC[C@@H]12 | 9.4 µM |
| COc1cc2c(cc1O)CC[C@@H]1[C@@H]2CC[C@]2(C)[C@@H](N)CC[C@@H]12 | 19 µM |
| COc1cc2c(cc1O)CC[C@@H]1[C@@H]2CC[C@]2(C)[C@@H](C)CC[C@@H]12 | 9.39 µM |
| COc1cc2c(cc1O)CC[C@@H]1[C@@H]2CC[C@]2(C)CCC[C@@H]12 | 7.59 µM |
| CC[C@H]1CC[C@H]2[C@@H]3CCc4cc(O)c(OC)cc4[C@H]3CC[C@]12C | 12.8 µM |
| COc1cc2c(cc1O)CC[C@@H]1[C@@H]2CC[C@]2(C)C(C(=O)O)CC[C@@H]12 (stereo partly drawn) | > 100 µM |
| CCC[C@H]1CC[C@H]2[C@@H]3CCc4cc(O)c(OC)cc4[C@H]3CC[C@]12C | 87.9 µM |
| C[C@@]12CCC[C@H]1[C@@H]1CCc3cc(O)c(N)cc3[C@H]1CC2 | > 100 µM |
| COc1cc2c(cc1O)CC[C@@H]1[C@@H]2CC[C@]2(C)C(C(N)=O)CC[C@@H]12 (stereo partly drawn) | 11.2 µM |
| COc1cc2c(cc1O)CC[C@@H]1[C@@H]2CC[C@]2(C)/C(=N/NS(=O)(=O)c3ccc(C)cc3)CC[C@@H]12 | 27.3 µM |

Tested on: PC-3
Assay: Antiproliferative activity against human PC3 cells by Brdu incorporation assay
Assay type: functional, cell-based
Settings: not given
In short: as §1

| SMILES | IC50 |
| --- | --- |
| C[C@@]12CCC[C@H]1[C@@H]1CCc3cc(O)c(NC=O)cc3[C@H]1CC2 | 26 µM |
| COc1cc2c(cc1O)CC[C@@H]1[C@@H]2CC[C@]2(C)/C(=N/O)CC[C@@H]12 | 8.11 µM |
| COc1cc2c(cc1O)CC[C@@H]1[C@@H]2CC[C@]2(C)[C@@H](N)CC[C@@H]12 | 13.8 µM |
| COc1cc2c(cc1O)CC[C@@H]1[C@@H]2CC[C@]2(C)[C@@H](C)CC[C@@H]12 | 6.46 µM |
| COc1cc2c(cc1O)CC[C@@H]1[C@@H]2CC[C@]2(C)CCC[C@@H]12 | 8.49 µM |
| CC[C@H]1CC[C@H]2[C@@H]3CCc4cc(O)c(OC)cc4[C@H]3CC[C@]12C | 8.7 µM |
| COc1cc2c(cc1O)CC[C@@H]1[C@@H]2CC[C@]2(C)C(C(=O)O)CC[C@@H]12 (stereo partly drawn) | > 100 µM |
| CCC[C@H]1CC[C@H]2[C@@H]3CCc4cc(O)c(OC)cc4[C@H]3CC[C@]12C | 85.4 µM |
| C[C@@]12CCC[C@H]1[C@@H]1CCc3cc(O)c(N)cc3[C@H]1CC2 | > 80 µM |
| COc1cc2c(cc1O)CC[C@@H]1[C@@H]2CC[C@]2(C)C(C(N)=O)CC[C@@H]12 (stereo partly drawn) | 21.5 µM |
| COc1cc2c(cc1O)CC[C@@H]1[C@@H]2CC[C@]2(C)/C(=N/NS(=O)(=O)c3ccc(C)cc3)CC[C@@H]12 | 27.2 µM |

Tested on: HUVEC
Assay: Antiangiogenic activity against HUVECs by Brdu incorporation assay
Assay type: functional, cell-based
Settings: Homo sapiens
In short: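 After overnight attachment they were washed with PBS and held 24 h without growth factor (EBM, 2% FBS). They were then given increasing drug concentrations in EBM with 2% FBS plus 10 ng/mL bFGF for 48 h at 37 °C. Proliferation was read by BrdU ELISA.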

| SMILES | IC50 |
| --- | --- |
| C[C@@]12CCC[C@H]1[C@@H]1CCc3cc(O)c(NC=O)cc3[C@H]1CC2 | 6.8 µM |
| COc1cc2c(cc1O)CC[C@@H]1[C@@H]2CC[C@]2(C)/C(=N/O)CC[C@@H]12 | 4.27 µM |
| COc1cc2c(cc1O)CC[C@@H]1[C@@H]2CC[C@]2(C)[C@@H](N)CC[C@@H]12 | 13.4 µM |
| COc1cc2c(cc1O)CC[C@@H]1[C@@H]2CC[C@]2(C)[C@@H](C)CC[C@@H]12 | 2.4 µM |
| COc1cc2c(cc1O)CC[C@@H]1[C@@H]2CC[C@]2(C)CCC[C@@H]12 | 1.32 µM |
| CC[C@H]1CC[C@H]2[C@@H]3CCc4cc(O)c(OC)cc4[C@H]3CC[C@]12C | 3.63 µM |
| COc1cc2c(cc1O)CC[C@@H]1[C@@H]2CC[C@]2(C)C(C(=O)O)CC[C@@H]12 (stereo partly drawn) | 35.9 µM |
| CCC[C@H]1CC[C@H]2[C@@H]3CCc4cc(O)c(OC)cc4[C@H]3CC[C@]12C | 40.8 µM |
| C[C@@]12CCC[C@H]1[C@@H]1CCc3cc(O)c(N)cc3[C@H]1CC2 | 60.1 µM |
| COc1cc2c(cc1O)CC[C@@H]1[C@@H]2CC[C@]2(C)C(C(N)=O)CC[C@@H]12 (stereo partly drawn) | 4.55 µM |
| COc1cc2c(cc1O)CC[C@@H]1[C@@H]2CC[C@]2(C)/C(=N/NS(=O)(=O)c3ccc(C)cc3)CC[C@@H]12 | 7.95 µM |

Tested on: MCF7
Assay: Estrogenic activity in human MCF7 cells assessed as stimulation of cell proliferation relative to 2-methoxyestradiol
Assay type: functional
Settings: not given
In short: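 MCF-7 were kept in DMEM/F12 with 10% FBS, seeded at 20–30,000 cells/well, adhered overnight and counted. After a PBS wash they were starved 3 days in phenol red-free IMEM with 2% charcoal-dextran-stripped FBS. Increasing concentrations were given, with medium renewed every 2–3 days. Cells were Coulter-counted after 8 or 10 days, in triplicate, and expressed as stimulation index relative to 2ME2 (1.00).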

| SMILES | fold change (FC) |
| --- | --- |
| C[C@@]12CCC[C@H]1[C@@H]1CCc3cc(O)c(NC=O)cc3[C@H]1CC2 | 1.71 |
| COc1cc2c(cc1O)CC[C@@H]1[C@@H]2CC[C@]2(C)/C(=N/O)CC[C@@H]12 | 1.22 |
| COc1cc2c(cc1O)CC[C@@H]1[C@@H]2CC[C@]2(C)[C@@H](N)CC[C@@H]12 | 0.19 |
| COc1cc2c(cc1O)CC[C@@H]1[C@@H]2CC[C@]2(C)[C@@H](C)CC[C@@H]12 | 0.89 |
| COc1cc2c(cc1O)CC[C@@H]1[C@@H]2CC[C@]2(C)CCC[C@@H]12 | 0.24 |
| CC[C@H]1CC[C@H]2[C@@H]3CCc4cc(O)c(OC)cc4[C@H]3CC[C@]12C | 0.49 |
| CCC[C@H]1CC[C@H]2[C@@H]3CCc4cc(O)c(OC)cc4[C@H]3CC[C@]12C | 0.69 |
| C[C@@]12CCC[C@H]1[C@@H]1CCc3cc(O)c(N)cc3[C@H]1CC2 | 1.49 |
| COc1cc2c(cc1O)CC[C@@H]1[C@@H]2CC[C@]2(C)/C(=N/NS(=O)(=O)c3ccc(C)cc3)CC[C@@H]12 | 0.43 |

Tested on: not listed separately
Assay: Metabolic stability in human liver microsomes assessed as compound remaining at 5 uM after 15 mins by LCMS analysis relative to 0 mins
Assay type: ADME, Microsome
Settings: read-out: Stability
In short: (§2)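 Human liver microsomes were incubated in 50 mM tris pH 7.5 with 10 mM MgCl2, 2 mM UDPGA, 25 µg alamethicin/mg microsomal protein and 5 µM compound. Aliquots at 0, 15, 30 and 60 min were quenched in acetonitrile with internal standard. Samples were analysed by C18 LCMS in negative ion mode as % remaining versus 0 min. Controls were BSA without microsomes, and incubations lacking UDPGA.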

| SMILES | remaining at 0.25 h, 5 µM |
| --- | --- |
| C[C@@]12CCC[C@H]1[C@@H]1CCc3cc(O)c(NC=O)cc3[C@H]1CC2 | 101% |
| COc1cc2c(cc1O)CC[C@@H]1[C@@H]2CC[C@]2(C)[C@@H](N)CC[C@@H]12 | 32% |
| COc1cc2c(cc1O)CC[C@@H]1[C@@H]2CC[C@]2(C)[C@@H](C)CC[C@@H]12 | 67% |
| COc1cc2c(cc1O)CC[C@@H]1[C@@H]2CC[C@]2(C)CCC[C@@H]12 | 94% |
| CC[C@H]1CC[C@H]2[C@@H]3CCc4cc(O)c(OC)cc4[C@H]3CC[C@]12C | 91% |

Tested on: not listed separately
Assay: Metabolic stability in human liver microsomes assessed as compound remaining at 5 uM after 30 mins by LCMS analysis relative to 0 mins
Assay type: ADME, Microsome
Settings: read-out: Stability
In short: as §2

| SMILES | remaining at 0.5 h, 5 µM |
| --- | --- |
| C[C@@]12CCC[C@H]1[C@@H]1CCc3cc(O)c(NC=O)cc3[C@H]1CC2 | 86% |
| COc1cc2c(cc1O)CC[C@@H]1[C@@H]2CC[C@]2(C)[C@@H](N)CC[C@@H]12 | 30% |
| COc1cc2c(cc1O)CC[C@@H]1[C@@H]2CC[C@]2(C)[C@@H](C)CC[C@@H]12 | 57% |
| COc1cc2c(cc1O)CC[C@@H]1[C@@H]2CC[C@]2(C)CCC[C@@H]12 | 101% |
| CC[C@H]1CC[C@H]2[C@@H]3CCc4cc(O)c(OC)cc4[C@H]3CC[C@]12C | 76% |

Tested on: not listed separately
Assay: Metabolic stability in human liver microsomes assessed as compound remaining at 5 uM after 60 mins by LCMS analysis relative to 0 mins
Assay type: ADME, Microsome
Settings: read-out: Stability
In short: as §2

| SMILES | remaining at 1 h, 5 µM |
| --- | --- |
| C[C@@]12CCC[C@H]1[C@@H]1CCc3cc(O)c(NC=O)cc3[C@H]1CC2 | 68% |
| COc1cc2c(cc1O)CC[C@@H]1[C@@H]2CC[C@]2(C)[C@@H](N)CC[C@@H]12 | 9% |
| COc1cc2c(cc1O)CC[C@@H]1[C@@H]2CC[C@]2(C)[C@@H](C)CC[C@@H]12 | 47% |
| COc1cc2c(cc1O)CC[C@@H]1[C@@H]2CC[C@]2(C)CCC[C@@H]12 | 117% |
| CC[C@H]1CC[C@H]2[C@@H]3CCc4cc(O)c(OC)cc4[C@H]3CC[C@]12C | 72% |

Tested on: MDA-MB-231 (Homo sapiens)
Assay: Antiproliferative activity against human MDA-MB-231 cells by Brdu incorporation assay
Settings: not given

| SMILES | IC50 |
| --- | --- |
| C[C@@]12CCC[C@H]1[C@@H]1CCc3cc(O)c(NC=O)cc3[C@H]1CC2 | 24.6 µM |
| COc1cc2c(cc1O)CC[C@@H]1[C@@H]2CC[C@]2(C)/C(=N/O)CC[C@@H]12 | 8.68 µM |
| COc1cc2c(cc1O)CC[C@@H]1[C@@H]2CC[C@]2(C)[C@@H](N)CC[C@@H]12 | 9.77 µM |
| COc1cc2c(cc1O)CC[C@@H]1[C@@H]2CC[C@]2(C)[C@@H](C)CC[C@@H]12 | 3.33 µM |
| COc1cc2c(cc1O)CC[C@@H]1[C@@H]2CC[C@]2(C)CCC[C@@H]12 | 2.2 µM |
| CC[C@H]1CC[C@H]2[C@@H]3CCc4cc(O)c(OC)cc4[C@H]3CC[C@]12C | 48.1 µM |
| COc1cc2c(cc1O)CC[C@@H]1[C@@H]2CC[C@]2(C)C(C(=O)O)CC[C@@H]12 (stereo partly drawn) | > 100 µM |
| CCC[C@H]1CC[C@H]2[C@@H]3CCc4cc(O)c(OC)cc4[C@H]3CC[C@]12C | 95.3 µM |
| C[C@@]12CCC[C@H]1[C@@H]1CCc3cc(O)c(N)cc3[C@H]1CC2 | > 100 µM |
| COc1cc2c(cc1O)CC[C@@H]1[C@@H]2CC[C@]2(C)C(C(N)=O)CC[C@@H]12 (stereo partly drawn) | 2.51 µM |
| COc1cc2c(cc1O)CC[C@@H]1[C@@H]2CC[C@]2(C)/C(=N/NS(=O)(=O)c3ccc(C)cc3)CC[C@@H]12 | 72.5 µM |

— ChEMBL document CHEMBL1152617, “Synthesis of 2- and 17-substituted estrone analogs and their antiproliferative structure-activity relationships compared to 2-methoxyestradiol” (Bioorg Med Chem, 2009)
